Tested on: MS2 coat protein
Experiment: apparent Kd, MS2 coat protein; higher = weaker binding; RNA-MaP array; FMN 200 µM where present
Procedure, shortened: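 The titrant was SNAP-549-labelled MS2 coat protein, run from 0.7 or 1.5 nM in doubling steps to 3 µM. It was applied to designs transcribed by stalled E. coli RNA polymerase on Illumina sequencing-chip clusters, without ligand first and then with constant ligand, in 100 mM Tris-HCl pH 7.5, 80 mM KCl, 4 mM MgCl2, BSA, DTT, yeast tRNA and Tween-20. The apparent Kd is the median of filtered per-cluster binding-curve fits, with green signal normalised to red-channel RNA signal and control-cluster median Fmax.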

[1] = designed as: OFF switch for flavin mononucleotide, no ligand
[2] = ligand present: flavin mononucleotide, designed as: OFF switch for flavin mononucleotide
[3] = designed as: ON switch for flavin mononucleotide, no ligand
[4] = ligand present: flavin mononucleotide, designed as: ON switch for flavin mononucleotide

Sequence: CUCUUGUGAGGAUAUCAGGUGUGCUAGCGUACUGGUACAUCUGAGAAGGCACAUGAGGAUCACCCAUGUUUCAA
- apparent Kd [1]: 118 nM
- apparent Kd [2]: 21.9 nM

Sequence: UCCUUCUGUUGAGGAUAUGUAAGACAGCAGCUGCUAUGGCGGCACGCUGAUACAGAAGGCAACAUGAGGAUCACCCAUGUUCAA
- apparent Kd [1]: 20.4 nM
- apparent Kd [2]: 73 nM

Sequence: GGAUAGGACAGAGGAUAUGCGUGCUAGAGAUACUAGCAAAAUUUCCUCACAUGAGGAUCACCCAUGUAGAAGGCUGUCCUAUCG
- apparent Kd [1]: 7.75 nM
- apparent Kd [2]: 66.2 nM

Sequence: UUUAUGUAAGGAUAUGCGGGCGGGCGCGUUUGUGUUUGUUUGUAGAAGGUACAUGAGGAUCACCCAUGUAGUGG
- apparent Kd [1]: 133 nM
- apparent Kd [2]: 169 nM

Sequence: UGUCGGAGCAGAGGAUAUUACAUGAGGAUCACCCAUGUAUGGACCAAUAGCUGGAAACAGCAAUGUAAGAAGGCUGCUCCGACA
- apparent Kd [1]: 18.3 nM
- apparent Kd [2]: 215 nM

Sequence: ACAUGAGGAUCACCCAUGUAUUACAUGGUUAAGUUUAUUAACAGAAGGCGAAAUUACCACUUGGUCGAGGAUAUGUAUUCUAUU
- apparent Kd [1]: 40.3 nM
- apparent Kd [2]: 40.7 nM

Sequence: UCCUAACAUGAGGAUCACCCAUGUGAGGAUAUGAUACUAUGUACUUCGGUACAUAGUAUCAGAAGGCACAUCCU
- apparent Kd [1]: 19.1 nM
- apparent Kd [2]: 26 nM

Sequence: CUGGAUCACGCAGGAUAUUACAUGAGGAUCACCCAUGUCAGAACUGCAAUAUCGUCUCCUCGUUGUGAGAAGGGCGGAAUCAUA
- apparent Kd [1]: 13.8 nM
- apparent Kd [2]: 19.9 nM

Sequence: UGUAUACAUGAGGAUCACCCAUGUAAGGAUAUGCUUUAUUAUUAUUAUUAUUAUUAUUGCAGAAGGUACAUUAU
- apparent Kd [1]: 35.8 nM
- apparent Kd [2]: 35.9 nM

Sequence: AACAGGACAGGAUAUACAUGAGGAUCACCCAUGUAGGAAACAAGCAGAGUACCAAAAAGUAGAAGGGUCAUGGA
- apparent Kd [1]: 60.2 nM
- apparent Kd [2]: 79.5 nM

Sequence: AUCGGUCCGUAGAAGGGUGACAUGAGGAUCACCCAUGUGCCGUGUGCGUUUAUGCCUCCACGGCCACAGGAUAUACGGAGUUGA
- apparent Kd [3]: 28.2 nM
- apparent Kd [4]: 19.1 nM

Sequence: UUUACAUGAGGAUCACCCAUGUAUAGAACGGUUAAUUAAAGUGAGGAUAUACAUAAUUUUAAAUUGUAGAAGGCACUGGGUACA
- apparent Kd [3]: 14.4 nM
- apparent Kd [4]: 19.9 nM

Sequence: GUUAUAAAGGUAGGAUAUAGUAUUAUAAUUAAAUUAGAAGGAUCUCACAUGAGGAUCACCCAUGUAAGAGGAUCACCCAUGUAU
- apparent Kd [1]: 11.4 nM
- apparent Kd [2]: 8.66 nM

Sequence: UUGAAUUGAAACAUGAGGAUCACCCAUGUGUCAUAAUUGACAUAGGAUAUGUUUAUACUUUUAAAACAGAAGGAUGACGAUACU
- apparent Kd [3]: 14.1 nM
- apparent Kd [4]: 9.68 nM

Sequence: UUGUUCUGAGGAUAUACAUGAGGAUCACCCAUGUGUUUCUGCUUGGUGUCUUGCGAAUGUAGAAGGCUGUUCUC
- apparent Kd [1]: 37.5 nM
- apparent Kd [2]: 40.2 nM

Sequence: UUUAUGGGACAGAAGGGCAUUUACAUGAGGAUCACCCAUGUUCAUCAUUGCAGGAUAUGUAUUACAUGAGGAUCACCUAUGUAC
- apparent Kd [3]: 74.9 nM
- apparent Kd [4]: 24.4 nM

Sequence: UAAAAUCAUGUAGGAUAUGCGUGGCGAAGCUAUGCAGAAGGACAUGAGGAUCACCCAUGUCUUACUGUGCGUACACAGUUAAAG
- apparent Kd [1]: 16.7 nM
- apparent Kd [2]: 79.5 nM

Sequence: UUGGACGUCGUAGGAUAUGAAGGAUAUUCCUACAUGAGGAUCACCCAUGUUGACAUGGAAGAAGGACAGAAGGACGAUGUCCAU
- apparent Kd [3]: 11.3 nM
- apparent Kd [4]: 5.16 nM

Sequence: GUGUACAGAGGAUAUACUGGAGCUAGGAAACUAGCAACUUCACAUGAGGAUCACCCAUGUAGAAGGCUGUACAC
- apparent Kd [1]: 17.1 nM
- apparent Kd [2]: 65.7 nM

Sequence: CAGACCGGCGCAGGAUAUGUCGACAUGAGGAUCACCCAUGUAAGCCUUGUCUGGUCCGGUGUGUGACAGAAGGGUGUCGGCCAA
- apparent Kd [1]: 29.5 nM
- apparent Kd [2]: 21.9 nM

Sequence: AGCUGUGGCCGAGGAUAUCUAAACUCAAUAACCGAAAUAUAAUCGGACAUGAGGAUCACCCAUGUAGAGAAGGCGGUCUCAGCA
- apparent Kd [1]: 34.1 nM
- apparent Kd [2]: 71.8 nM

Sequence: UAUAUAUAGUAAGGAUAUGUAUUAUUUUUAUAAACAGAAGGUACUGACAUGAGGAUCACCCAUGUUUUAGUGUGGGCAUGUAGA
- apparent Kd [1]: 49.1 nM
- apparent Kd [2]: 70.4 nM

Sequence: GCCAUCACAUGAGGAUAUGCUCCCGUUUCGGGAGCAGAAGGCGUGUCAUUAGACAUGAGGAUCACCCAUGUAGUUAAGAUGGCA
- apparent Kd [3]: 667 nM
- apparent Kd [4]: 22.8 nM

Sequence: GGGUGGCGUAGAGGAUAUGUGUUACAUGAGGAUCACCCAUGUGCAUAUGAUGUUCGUGUGUAUGCAUAGAAGGCUACGUCGCUA
- apparent Kd [3]: 222 nM
- apparent Kd [4]: 125 nM

Sequence: CAUGCACAUGAGGAUCACCCAUGUCAGGAUAUCUAUCAUAGCAUCGAAAGAUGCGGGUAGAGAAGGGACAACCC
- apparent Kd [1]: 16.2 nM
- apparent Kd [2]: 16.4 nM

Sequence: GGUGCAUAUGAGAAGGCGAUCAUGAAACAUGAUCGAGGAUAUCAUGUAAACAUGAGGAUCACCCAUGUAUGGGUAAAGUGCAUC
- apparent Kd [3]: 444 nM
- apparent Kd [4]: 27.1 nM

Sequence: GGAUUUUACUAGUUUUCUAAACAUGAGGAUCACCCAUGUUUUUAGGAUAUCAGCGUGAAACACGCUGAGAAGGAAGAACAAUCC
- apparent Kd [1]: 15.7 nM
- apparent Kd [2]: 18.2 nM

Sequence: GCUCUCGGAGGAUAUGUGCCGAGUGACAUGAGGAUCACCCAUGUAUUUCUCCUGUAAUCUACAGAAGGCCGAGGCG
- apparent Kd [1]: 161 nM
- apparent Kd [2]: 23.9 nM

Sequence: AUACUCAUGUAAGGAUAUGCAGCCGAAACGGCUGCAGAAGGUACUAAAAUACAUGAGGAUCACCCAUGUCUUUUUAAUUUAGAC
- apparent Kd [3]: 258 nM
- apparent Kd [4]: 255 nM

Sequence: CUGCGGUCAGGAUAUGCAUGGCGGGACUUGCGUCGUGGCGUGGAGAAGGGACAUGAGGAUCACCCAUGUGGAGA
- apparent Kd [1]: 67.9 nM
- apparent Kd [2]: 42.3 nM

Sequence: GGAUCGAGUGUGAGGAUAUACCUAUGGAAACAUAGGUAGAAGGCACAUGAGGAUCACCCAUGUCCUAACGGUCC
- apparent Kd [1]: 350 nM
- apparent Kd [2]: 514 nM

Sequence: UAUAUAUAGUAAGGAUAUGUAUUAAUUUUAUAAACAGAAGGUACUGACAUGAGGAUCACCCAUGUUUUAGUGUGGGCAUGUAGA
- apparent Kd [1]: 102 nM
- apparent Kd [2]: 169 nM

Sequence: CCAGCGUAUGUGAGGAUAUGCUGGUCCUUGGAUCAGCAGAAGGCACAUGAGGAUCACCCAUGUGAUGACGUUGG
- apparent Kd [1]: 50.9 nM
- apparent Kd [2]: 287 nM

Sequence: GUAAUUAAGAGAGGAUAUUGACAUGAGGAUCACCCAUGUAUUUGGGAGUGUUCACUGAAUUCUUACGAGAAGGCUUUUAAAUAC
- apparent Kd [1]: 329 nM
- apparent Kd [2]: 285 nM

Sequence: GUGUACAGAGGAUAUAUAUGAGCUAGGAAACUAGCAAACUCACAUGAGGAUCACCCAUGUAGAAGGCUGUACAC
- apparent Kd [1]: 29.4 nM
- apparent Kd [2]: 156 nM

Sequence: CAGGUAGACUGAGGAUAUACACUAAACAGCUAGUCUAUCUAGCUGCUCACAUGAGGAUCACCCAUGUAGAAGGCAGUCUGCCUG
- apparent Kd [1]: 17.2 nM
- apparent Kd [2]: 39.3 nM

Sequence: UCACGGAGCCUAGGAUAUACAUGAGGAUCACCCAUGUAUUAACGUUAGUGCUGGACUGAUUUGCUGUAGAAGGAGGUCACCGAA
- apparent Kd [1]: 20.9 nM
- apparent Kd [2]: 43.1 nM

Sequence: AGGUCAACCACAGGAUAUGGCUAGCAUAGCUAGCCAGAAGGGUGGUCGUAACUAUGUAAAUACAUGAGGAUCACCCAUGUAUCC
- apparent Kd [3]: 134 nM
- apparent Kd [4]: 25.4 nM

Sequence: UAUGGUUAAGUCAGGAUAUACUAAUAGAAAUCUGUGUAGAAGGGACAUGAGGAUCACCCAUGUAUGGUAGUGUU
- apparent Kd [1]: 68.7 nM
- apparent Kd [2]: 75.1 nM

Sequence: ACAAGGCAUGUAGGAUAUCCAUUGCGUCGCGAUGGAGAAGGGCAACACACAUGAGGAUCACCCAUGUGGUCACCCAUGUCGUGU
- apparent Kd [1]: 55.8 nM
- apparent Kd [2]: 68.8 nM

Sequence: AUUUUGUCAGGAUAUGAGUAGUAGGAUGAGAGUGCUACUACUUAGAAGGGACAUGAGGAUCACCCAUGUCUUCC
- apparent Kd [1]: 14.2 nM
- apparent Kd [2]: 16.7 nM

Sequence: AUAAGUGAAAGCUAAAGAUUAGCCGAGGAUAUACAUGAGGAUCACCCAUGUAAGGGUCGCCUUCUGUAGAAGGCGGCGGUCUAG
- apparent Kd [1]: 40.5 nM
- apparent Kd [2]: 76.5 nM

Sequence: AGCUAGUCAGGAUAUACGAACAUGUCAAAAGACGAGAACGGACAUGAGGAUCACCCAUGUAGAAGGGACUAGCA
- apparent Kd [1]: 55 nM
- apparent Kd [2]: 325 nM

Sequence: CAUUCGUGUCUAGGAUAUGAGUGACAAGCGCGAGAUUUUCUCGCCGCUAGCUCAGAAGGAGACAUGAGGAUCACCCAUGUAAGG
- apparent Kd [1]: 60.1 nM
- apparent Kd [2]: 11.8 nM

Sequence: UCAUUUUUACAAGGAUAUCAAUAUAAUAUAAUAGCUACAUGAGGAUCACCCAUGUUUUAGCGUGGUGAGAAGGUGUAUUGUCGG
- apparent Kd [3]: 89.5 nM
- apparent Kd [4]: 63 nM

Sequence: GUCAGCUCGUGAGGAUAUACAACACUGCUUCGGCAGUGUAUUAAGAUCACAUGAGGAUCACCCAUGUAGAAGGCACGAGCUGAG
- apparent Kd [1]: 13 nM
- apparent Kd [2]: 200 nM

Sequence: GCAGAUCACGUGAGGAUAUCGUCUACCUCGGUAGUCGAGAAGGCACAUGAGGAUCACCCAUGUGAGUGUUCUGC
- apparent Kd [1]: 20.1 nM
- apparent Kd [2]: 19.5 nM

Sequence: UCUAAUUAGUGAGGAUAUGCAUAAUUUAUAACUGCAGAAGGCACAAACCUCAAGACAUGAGGAUCACCCAUGUGGAAUAUAGAU
- apparent Kd [1]: 93.8 nM
- apparent Kd [2]: 215 nM

Sequence: GGAAAGCGAGGAUAUACAUGAGGAUCACCCAUGUAAAAGAAAAGAAAAGAAAGAAAAUGUAGAAGGCGCAAAAA
- apparent Kd [1]: 47.8 nM
- apparent Kd [2]: 48.4 nM

Sequence: GCACUUACGUUAGGAUAUGGAUCGGAAAACGAUCCAGAAGGAAUAUGGGAACAUGAGGAUCACCCAUGUUCCGCAGACAAGUGC
- apparent Kd [3]: 96.5 nM
- apparent Kd [4]: 39 nM

Sequence: AGUACGUCAGGAUAUCUGAUGUCUAACUUCGGUUAGACAUCAGAGAAGGGACAUGAGGAUCACCCAUGUACUAG
- apparent Kd [1]: 38.7 nM
- apparent Kd [2]: 42.6 nM

Sequence: GGGAAACAUGAGGAUCACCCAUGUCAGGAUAUGAUACUAUGUACUUCGGUACAUAGUAUCAGAAGGGACAUCAU
- apparent Kd [1]: 73.8 nM
- apparent Kd [2]: 204 nM

Sequence: CAGCAUAAGUAGAAGGCUAUAUAUUUAAUUAUAUAAGGAUAUACAUGAGGAUCACCCAUGUGUUCCAGCUGAAUAAUAAUAUAU
- apparent Kd [1]: 5.49 nM
- apparent Kd [2]: 5.82 nM

Sequence: AUUAUAUAGAUAGGAUAUUGAUUAUUAUUUUAACAUGAGGAUCACCCAUGUAGCCUUAUGUAUAACAAGAAGGAUCAUUUAUUA
- apparent Kd [1]: 161 nM
- apparent Kd [2]: 181 nM

Sequence: GGUAAGAUGCAGAAGGUGUUAGCUAGAGCUACGACAUGAGGAUCACCCAUGUACUAGAAACAGUACAAGGAUAUGCAUCUUACU
- apparent Kd [3]: 18.9 nM
- apparent Kd [4]: 6.53 nM

Source: the EternaBench riboswitch data
